Assays:
[1] = Growth inhibition of glioblastoma cells (LNZ 308) by the compound (200 uM) upon incubation for 24 hours using MTT assay; type: functional, Homo sapiens
Outline: (§1)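 Human glioblastoma cells were kept in DMEM with 4.5 g/L glucose, 5% FCS and antibiotics, then plated for 24-72 h. They were exposed in fresh complete medium for 24, 48 or 72 h to 0, 100, 200 or 300 µM compound, with stocks in methanol/PBS 1:20. MTT at 0.2 mg/mL was present for the final 2 h. Formazan was dissolved in 0.1 N HCl/2-propanol and read at 540 nm. Readings were expressed relative to untreated cells. Triplicate wells.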

[2] = Growth inhibition of glioblastoma cells (LN18) by the compound (200 uM) upon incubation for 48 hours using MTT assay; type: functional, Homo sapiens; design: unit not given here; outline: as §1
[3] = Growth inhibition of glioblastoma cells (LNZ 308) by the compound (200 uM) upon incubation for 72 hours using MTT assay; type: functional, Homo sapiens; outline: as §1
[4] = Growth inhibition of glioblastoma cells (LNZ 308) by the compound (100 uM) upon incubation for 48 hours using MTT assay; type: functional, Homo sapiens; outline: as §1
[5] = Growth inhibition of glioblastoma cells (LNZ 308) by the compound (300 uM) upon incubation for 48 hours using MTT assay; type: functional, Homo sapiens; outline: as §1
[6] = Growth inhibition of glioblastoma cells (LN18) by the compound (300 uM) upon incubation for 72 hours using MTT assay; type: functional, Homo sapiens; design: unit not given here; outline: as §1
[7] = Growth inhibition of glioblastoma cells (LNZ 308) by the compound (100 uM) upon incubation for 72 hours using MTT assay; type: functional, Homo sapiens; outline: as §1
[8] = Growth inhibition of glioblastoma cells (LNZ 308) by the compound (300 uM) upon incubation for 72 hours using MTT assay; type: functional, Homo sapiens; outline: as §1
[9] = Growth inhibition of glioblastoma cells (LN18) by the compound (300 uM) upon incubation for 24 hours using MTT assay; type: functional, Homo sapiens; design: unit not given here; outline: as §1
[10] = Growth inhibition of glioblastoma cells (LNZ 308) by the compound (100 uM) upon incubation for 24 hours using MTT assay; type: functional, Homo sapiens; outline: as §1
[11] = Growth inhibition of glioblastoma cells (LN18) by the compound (200 uM) upon incubation for 24 hours using MTT assay; type: functional, Homo sapiens; design: unit: %; outline: as §1
[12] = Growth inhibition of glioblastoma cells (LN18) by the compound (100 uM) upon incubation for 48 hours using MTT assay; type: functional, Homo sapiens; design: unit: %; outline: as §1
[13] = Growth inhibition of glioblastoma cells (LN18) by the compound (100 uM) upon incubation for 24 hours using MTT assay; type: functional, Homo sapiens; outline: as §1
[14] = Growth inhibition of glioblastoma cells (LN18) by the compound (300 uM) upon incubation for 48 hours using MTT assay; type: functional, Homo sapiens; design: unit: %; outline: as §1
[15] = Growth inhibition of glioblastoma cells (LN18) by the compound (100 uM) upon incubation for 72 hours using MTT assay; type: functional, Homo sapiens; design: unit: %; outline: as §1
[16] = Growth inhibition of glioblastoma cells (LNZ 308) by the compound (200 uM) upon incubation for 48 hours using MTT assay; type: functional, Homo sapiens; outline: as §1
[17] = Growth inhibition of glioblastoma cells (LNZ 308) by the compound (300 uM) upon incubation for 24 hours using MTT assay; type: functional, Homo sapiens; outline: as §1
[18] = Growth inhibition of glioblastoma cells (LN18) by the compound (200 uM) upon incubation for 72 hours using MTT assay; type: functional, Homo sapiens; design: unit not given here; outline: as §1
[19] = Growth inhibition of glioblastoma cells (LNZ 308 cell) by the compound (300 uM) upon incubation for 48 hours using MTT assay; type: functional, Homo sapiens; design: unit: %; outline: as §1
[20] = Growth inhibition of glioblastoma cells (LNZ 308 cell) by the compound (100 uM) upon incubation for 72 hours using MTT assay; type: functional, Homo sapiens; design: unit not given here; outline: as §1
[21] = Growth inhibition of glioblastoma cells (LNZ 308 cell) by the compound (100 uM) upon incubation for 48 hours using MTT assay; type: functional, Homo sapiens; design: unit not given here; outline: as §1
[22] = Growth inhibition of glioblastoma cells (LNZ 308 cell) by the compound (200 uM) upon incubation for 72 hours using MTT assay; type: functional, Homo sapiens; design: unit: %; outline: as §1
[23] = Growth inhibition of glioblastoma cells (LNZ 308 cell) by the compound (200 uM) upon incubation for 48 hours using MTT assay; type: functional, Homo sapiens; design: unit: %; outline: as §1
[24] = Growth inhibition of glioblastoma cells (LNZ 308 cell) by the compound (300 uM) upon incubation for 72 hours using MTT assay; type: functional, Homo sapiens; design: unit: %; outline: as §1
[25] = Growth inhibition of glioblastoma cells (LNZ 308 cell) by the compound (100 uM) upon incubation for 24 hours using MTT assay; type: functional, Homo sapiens; design: unit not given here; outline: as §1
[26] = Growth inhibition of glioblastoma cells (LNZ 308 cell) by the compound (200 uM) upon incubation for 24 hours using MTT assay; type: functional, Homo sapiens; design: unit: %; outline: as §1
[27] = Growth inhibition of glioblastoma cells (LNZ 308 cell) by the compound (300 uM) upon incubation for 24 hours using MTT assay; type: functional, Homo sapiens; design: unit not given here; outline: as §1
[28] = target: T1, Alpha-mannosidase (Glycine max) (UniProt Q9SEH8); conditions: Prunus dulcis; 1 mM
T1 sequence (whole entry): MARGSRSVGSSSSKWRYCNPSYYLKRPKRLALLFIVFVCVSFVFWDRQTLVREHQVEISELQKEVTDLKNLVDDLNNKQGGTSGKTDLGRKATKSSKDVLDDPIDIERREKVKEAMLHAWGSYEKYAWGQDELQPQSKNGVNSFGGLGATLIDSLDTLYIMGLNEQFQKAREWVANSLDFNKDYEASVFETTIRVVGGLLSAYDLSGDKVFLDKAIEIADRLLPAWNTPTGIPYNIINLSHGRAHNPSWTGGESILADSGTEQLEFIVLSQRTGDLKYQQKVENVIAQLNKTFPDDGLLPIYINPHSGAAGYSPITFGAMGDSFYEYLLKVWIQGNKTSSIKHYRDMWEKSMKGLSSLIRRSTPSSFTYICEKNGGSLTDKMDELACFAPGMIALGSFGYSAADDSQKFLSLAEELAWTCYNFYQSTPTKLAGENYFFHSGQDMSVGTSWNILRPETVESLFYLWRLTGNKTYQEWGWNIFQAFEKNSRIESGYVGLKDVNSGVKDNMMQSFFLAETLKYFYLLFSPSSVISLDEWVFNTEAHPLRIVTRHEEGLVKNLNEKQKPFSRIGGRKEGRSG

Work on `OC[C@H](NC[C@H]1NC[C@H](O)[C@@H]1O)c1ccccc1` yielded a Growth inhibition [1] of 8, a Growth inhibition [2] of 26 and a Growth inhibition [3] of 13. For the same compound, the Growth inhibition [4] was 19, the Growth inhibition [5] was 25 and the Growth inhibition [6] was 22. It also gave a Growth inhibition [7] of 5, a Growth inhibition [8] of 22 and a Growth inhibition [9] of 22. The Growth inhibition [10] was 0, the Growth inhibition [11] was 19 and the Growth inhibition [12] was 16. It also gave a Growth inhibition [13] of 13, a Growth inhibition [14] of 23 and a Growth inhibition [15] of 15. For the same compound, the Growth inhibition [16] was 19, the Growth inhibition [17] was 26 and the Growth inhibition [18] was 12.

`O[C@H]1[C@@H](O)CN[C@@H]1CN[C@@H](COCc1cccc(F)c1)c1ccccc1` gave a Growth inhibition [19] of 56, a Growth inhibition [20] of 6 and a Growth inhibition [1] of 14. It also gave a Growth inhibition [2] of 14, a Growth inhibition [21] of 6 and a Growth inhibition [6] of 76. It also gave a Growth inhibition [22] of 27, a Growth inhibition [9] of 27 and a Growth inhibition [23] of 29. For the same compound, the Growth inhibition [11] was 19, the Growth inhibition [12] was 6 and the Growth inhibition [24] was 53. For the same compound, the Growth inhibition [25] was 2, the Growth inhibition [26] was 14 and the Growth inhibition [27] was 34. The Growth inhibition [14] was 39, the Growth inhibition [15] was 12 and the Growth inhibition [18] was 41.

`OC[C@@H](NC[C@H]1NC[C@H](O)[C@@H]1O)c1ccccc1` showed a Growth inhibition [1] of 4, a Growth inhibition [9] of 7 and a Growth inhibition [10] of 0. For the same compound, the Growth inhibition [11] was 17, the Growth inhibition [13] was 0 and the inhibition [28] was 55%. For the same compound, the Growth inhibition [17] was 28.

`O=C(NCC(NC[C@H]1NC[C@H](O)[C@@H]1O)c1ccccc1)c1cccc(Br)c1` (stereo partly specified) showed a Growth inhibition [19] of 42, a Growth inhibition [20] of 43 and a Growth inhibition [1] of 20. It also gave a Growth inhibition [2] of 46, a Growth inhibition [21] of 19 and a Growth inhibition [6] of 65. It also gave a Growth inhibition [22] of 52, a Growth inhibition [9] of 52 and a Growth inhibition [23] of 40. It also gave a Growth inhibition [11] of 30, a Growth inhibition [12] of 20 and a Growth inhibition [24] of 59. The Growth inhibition [25] was 2, the Growth inhibition [26] was 20 and the Growth inhibition [27] was 50. The Growth inhibition [14] was 50, the Growth inhibition [15] was 43 and the Growth inhibition [18] was 61.
